ChEMBL document CHEMBL1136224, “De novo synthesis of two new cytotoxic tiazofurin analogues with modified sugar moieties” (Bioorg Med Chem Lett, 2003)

Key:
Assay type in all cases: functional, cell-based
Conditions in all cases: Homo sapiens
[1] = tested on: HL-60; assay: Concentration required to inhibit HL-60 cell growth
Procedure, shortened: (§1)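 MTT assay after 24 h incubation with compound, top tested concentration 1000 µM. IC50 = concentration giving 50% inhibition of cell growth relative to untreated control. Human lines: myelogenous leukaemia K562, promyelocytic leukaemia HL60, colon adenocarcinoma HT29, breast adenocarcinoma MCF7, normal foetal lung MRC-5.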

[2] = tested on: HT-29; assay: Concentration required to inhibit HT-29 cell growth; procedure, shortened: as §1
[3] = tested on: K562; assay: Concentration required to inhibit K562 cell growth; procedure, shortened: as §1
[4] = tested on: MCF7; assay: Concentration required to inhibit MCF-7 cell growth; procedure, shortened: as §1
[5] = tested on: MRC5; assay: Concentration required to inhibit MRC-5 cell growth; procedure, shortened: as §1

SMILES | IC50 [1] [µM] | IC50 [2] [µM] | IC50 [3] [µM] | IC50 [4] [µM] | IC50 [5] [µM]
CC(=O)N[C@H]1[C@@H](O)[C@H](c2nc(C(N)=O)cs2)O[C@@H]1CO | 1000 | 1 | 0.095 | > 1000 | 89.7
NC(=O)c1csc([C@@H]2O[C@H](CO)[C@@H](O)[C@H]2O)n1 [TIAZOFURIN] | 9.32 | 1.01 | 4.16 | 8.49 | 0.85
NC(=O)c1csc([C@@H]2O[C@H](CO)[C@@H](F)[C@H]2O)n1 | 10.5 | 0.91 | 96.6 | > 1000 | > 1000
